The source made the active and inactive calls. No cut-off for these calls is given here.
Tests used:
HEL [1] = assay: Cell cycle arrest in human HEL cells assessed as increase in cell population at G2 phase at 10 uM after 24 hrs by flow cytometric analysis; assay type: functional, cell-based
Outline: (§1)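 HEL cells were exposed to 10 μM of each compound for 24 h. DNA content was then analyzed by flow cytometry. Data come from two experiments, each measured in triplicate.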

HEL [2] = assay: Induction of apoptosis in human HEL cells at 10 uM after 48 hrs by annexinV-propidium iodide staining-based flow cytometric analysis; assay type: functional, cell-based
Outline: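 HEL cells were exposed to 10 μM of each compound for 48 h, then stained with Annexin V and propidium iodide and analyzed by flow cytometry. Early apoptosis was scored as Annexin V-positive, PI-negative. Data come from two independent experiments, each in triplicate.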

Bone marrow cell [3] = assay: Anticolonegic activity in mouse bone marrow cells expressing Jak2 V617F mutation assessed as decrease in number of erythroid burst forming units at 25 uM after 24 hrs and measured on day 6; assay type: functional, cell-based
Outline: (§2)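 Bone marrow cells taken from 6-month-old Jak2-V617F transgenic mice were incubated ex vivo in medium containing 25 μM of each compound for 0, 12 or 24 h. Cells were then washed, plated in methylcellulose (semi-solid) medium and cultured for 6 further days. BFU-E and CFU-GM colonies were counted. Each condition was run in duplicate and compared with the 0 h condition.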

HEL [4] = assay: Cell cycle arrest in human HEL cells assessed as decrease in cyclin A expression at 25 uM after 24 hrs by Western blot analysis; assay type: functional, cell-based
Outline: (§3)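 HEL cells were exposed to 25 μM of each compound for 24 h. Lysates were immunoblotted for cyclin A, cyclin B1 and CDK1, with β-actin as the loading control. Two independent experiments were run.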

HEL [5] = assay: Cell cycle arrest in human HEL cells assessed as effect on CDK1 expression at 25 uM after 24 hrs by Western blot analysis; assay type: functional, cell-based; outline: as §3
HEL [6] = assay: Cell cycle arrest in human HEL cells assessed as accumulation at G2/M phase at 10 uM after 24 hrs by flow cytometric analysis; assay type: functional, cell-based; outline: as §1
Bone marrow cell [7] = assay: Anticolonegic activity in mouse bone marrow cells expressing Jak2 V617F mutation assessed as decrease in number of erythroid burst forming units at 25 uM after 12 hrs and measured on day 6; assay type: functional, cell-based; outline: as §2
HEL [8] = assay: Induction of apoptosis in human HEL cells assessed as cleavage of caspase-3 at 25 uM after 24 hrs by Western blot analysis; assay type: functional, cell-based
Outline: (§4)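 HEL cells were exposed to 25 μM of each compound for 24 h. Cleavage of PARP, caspase-3, Bid and Bim was assessed by Western blot. Two experiments were run for each blot.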

HEL [9] = assay: Cell cycle arrest in human HEL cells assessed as decrease in cell population at G1 phase at 10 uM after 24 hrs by flow cytometric analysis; assay type: functional, cell-based; outline: as §1
Bone marrow cell [10] = assay: Anticolonegic activity in mouse bone marrow cells expressing Jak2 V617F mutation assessed as decrease in number of granulocyte/macrophage colony forming units at 25 uM after 24 hrs and measured on day 6; assay type: functional, cell-based; outline: as §2
Bone marrow cell [11] = assay: Anticolonegic activity in mouse bone marrow cells expressing Jak2 V617F mutation assessed as decrease in number of granulocyte/macrophage colony forming units at 25 uM after 12 hrs and measured on day 6; assay type: functional, cell-based; outline: as §2
HEL [12] = assay: Induction of apoptosis in human HEL cells assessed as cleavage of PARP at 25 uM after 24 hrs by Western blot analysis; assay type: functional, cell-based; outline: as §4
HEL [13] = assay: Growth inhibition of human HEL cells expressing Jak2 V617F mutation at 0.03 to 30 uM after 72 hrs by trypan blue exclusion B assay; assay type: functional, cell-based
Outline: (§5)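 HEL cells were incubated with graded compound concentrations for 72 h. Viability was determined by trypan blue exclusion.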

HEL [14] = assay: Cell cycle arrest in human HEL cells assessed as effect on cyclin B1 expression at 25 uM after 24 hrs by Western blot analysis; assay type: functional, cell-based; outline: as §3
[15] = molecular target: Tyrosine-protein kinase JAK2 (Homo sapiens) (UniProt O60674); assay: Jak2 autophosphorylation at 2.5 uM after 30 mins by Western blot analysis as % of control
[16] = molecular target: Tyrosine-protein kinase JAK2 (Homo sapiens) (UniProt O60674); assay: Jak2-mediated GST-STAT1 phosphorylation at 2.5 uM after 30 mins by Western blot analysis as % of control
HEL [17] = assay: Induction of apoptosis in human HEL cells assessed as cleavage of Bim at 25 uM after 24 hrs by Western blot analysis; assay type: functional, cell-based; outline: as §4
[18] = molecular target: Tyrosine-protein kinase JAK2 (Homo sapiens) (UniProt O60674); assay: Inhibition of Jak2-mediated STAT5 phosphorylation at Try694 in human HEL cells at 25 uM after 24 hrs by Western blot analysis; assay type: cell-based
Outline: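 HEL cells were exposed to 25 μM of each compound for 24 h. Lysates were immunoprecipitated for STAT5 and phospho-STAT5 was detected by Western blot. Densitometry expressed phospho-STAT5 as percent of total, normalized to the DMSO control; n = 4.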

HEL [19] = assay: Growth inhibition of human HEL cells expressing Jak2 V617F mutation at 0.85 uM after 72 hrs by trypan blue exclusion B assay; assay type: functional; settings: read-out: GI; outline: as §5
HEL [20] = assay: Induction of apoptosis in human HEL cells assessed as cleavage of Bid at 25 uM after 24 hrs by Western blot analysis; assay type: functional, cell-based; outline: as §4
HEL [21] = assay: Growth inhibition of human HEL cells expressing Jak2 V617F mutation at 0.03 to 30 uM by trypan blue exclusion B assay; assay type: functional, cell-based; settings: TDE = time-dependent effect
BaF3 [22] = assay: Growth inhibition of mouse BAF3 cells expressing Jak2 […] mutation after 72 hrs by MTS assay; assay type: functional, cell-based
Outline: (§6)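 Ba/F3 cells expressing EpoR and Jak2-V617F were incubated with graded compound concentrations for 72 h. Viability was read by MTS assay. Data come from two independent experiments, each in triplicate.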

HEL [23] = assay: Growth inhibition of human HEL cells expressing Jak2 V617F mutation after 72 hrs by trypan blue exclusion B assay; assay type: functional, cell-based; outline: as §5
HEL [24] = assay: Growth inhibition of human HEL cells expressing Jak2 V617F mutation at 0.03 to 30 uM at 24 to 72 hrs by trypan blue exclusion B assay; assay type: functional, cell-based
BaF3 [25] = assay: Growth inhibition of mouse BAF3 cells expressing Jak2 V617 mutation at 0.03 to 30 uM by MTS assay; assay type: functional, cell-based; settings: TDE = time-dependent effect; outline: as §6
BaF3 [26] = assay: Growth inhibition of mouse BAF3 cells expressing Jak2 V617 mutation at 30 uM after 72 hrs by MTS assay; assay type: functional, cell-based; outline: as §6

Tyrosine-protein kinase JAK2 (Homo sapiens), sequence (O60674 whole entry): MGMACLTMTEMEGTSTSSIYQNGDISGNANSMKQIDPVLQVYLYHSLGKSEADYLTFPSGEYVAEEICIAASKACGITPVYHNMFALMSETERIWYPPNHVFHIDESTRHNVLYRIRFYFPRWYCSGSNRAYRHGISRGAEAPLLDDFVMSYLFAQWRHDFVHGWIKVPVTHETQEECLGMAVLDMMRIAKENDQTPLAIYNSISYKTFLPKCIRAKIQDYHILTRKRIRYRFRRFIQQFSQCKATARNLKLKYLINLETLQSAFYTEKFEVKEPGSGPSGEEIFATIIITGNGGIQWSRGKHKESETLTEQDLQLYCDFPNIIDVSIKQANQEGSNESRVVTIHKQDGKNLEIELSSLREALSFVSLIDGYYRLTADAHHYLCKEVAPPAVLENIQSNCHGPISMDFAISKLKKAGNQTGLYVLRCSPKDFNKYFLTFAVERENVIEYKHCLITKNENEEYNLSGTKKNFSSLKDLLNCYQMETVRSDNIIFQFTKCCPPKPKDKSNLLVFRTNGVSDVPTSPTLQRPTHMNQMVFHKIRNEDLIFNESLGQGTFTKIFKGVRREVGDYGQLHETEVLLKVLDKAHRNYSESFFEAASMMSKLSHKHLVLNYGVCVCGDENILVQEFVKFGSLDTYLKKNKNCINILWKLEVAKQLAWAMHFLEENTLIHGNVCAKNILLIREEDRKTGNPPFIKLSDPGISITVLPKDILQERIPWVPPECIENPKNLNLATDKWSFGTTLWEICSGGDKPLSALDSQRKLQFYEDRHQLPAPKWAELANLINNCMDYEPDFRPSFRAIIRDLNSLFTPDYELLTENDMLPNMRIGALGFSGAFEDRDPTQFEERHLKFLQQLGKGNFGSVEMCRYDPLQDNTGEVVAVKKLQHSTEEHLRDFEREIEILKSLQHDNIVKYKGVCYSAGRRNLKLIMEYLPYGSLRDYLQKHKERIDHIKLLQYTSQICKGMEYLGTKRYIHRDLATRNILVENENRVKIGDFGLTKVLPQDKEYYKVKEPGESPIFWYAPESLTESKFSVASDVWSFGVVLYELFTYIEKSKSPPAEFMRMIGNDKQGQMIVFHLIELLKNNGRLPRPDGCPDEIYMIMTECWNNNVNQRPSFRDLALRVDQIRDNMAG

Compound | Activity (HEL [1]) | Activity (HEL [2]) | Activity (Bone marrow cell [3]) | Activity (HEL [4]) | Activity (HEL [5]) | Activity (HEL [6]) | Activity (Bone marrow cell [7]) | Activity (HEL [8]) | Activity (HEL [9]) | Activity (Bone marrow cell [10]) | Activity (Bone marrow cell [11]) | Activity (HEL [12]) | growth inhibition (GI) (HEL [13]) | Activity (HEL [14]) | residual activity [15] [%] | residual activity [16] [%] | further results
C/C(=C(/C)c1ccc(CN(C)C)c(O)c1)c1ccc(CN(C)C)c(O)c1 | Active | Active | Active | Active | inactive | Active | Active | Active | Active | Active | Active | Active | Active | inactive | 98.4 | 104 | –
CN(C)Cc1cc(/C=C/c2ccc(O)c(CN(C)C)c2)ccc1O | Active | Active | Active | Active | inactive | Active | Active | Active | Active | Active | Active | Active | – | inactive | 44.2 | 71.5 | Activity (HEL [17]): Active; inhibition [18]: Active; inhibition of growth at 0.85 µM (HEL [19]): 50%; Activity (HEL [20]): Active; growth inhibition (GI) (HEL [21]): tde; growth inhibition (GI) (BaF3 [22]): Dose-dependent effect; growth inhibition (GI) (HEL [23]): Dose-dependent effect; growth inhibition (GI) (HEL [24]): Active; growth inhibition (GI) (BaF3 [25]): tde
CN(C)Cc1ccc(/C=C/c2ccc(CN(C)C)c(O)c2)cc1O | – | inactive | – | inactive | inactive | – | – | – | – | Active | – | inactive | Active | inactive | 94.4 | 93.3 | growth inhibition (GI) (BaF3 [26]): Active
C/C(=C(/C)c1ccc(O)c(CN(C)C)c1)c1ccc(O)c(CN(C)C)c1 | – | Active | Active | inactive | inactive | – | – | – | – | Active | – | Active | Active | inactive | 89.1 | 89.1 | –
